From ChEMBL document CHEMBL3244345, “Cytostatic quinones. 3. Synthesis of benzotriazolequinones by a new oxidation with m-chloroperbenzoic acid. Biochemical studies” (1978)
≈ marks a conversion by molar mass, not a printed value. Calls of active or inactive are those of the source. No cut-off for these calls is given here.

Key:
HeLa = test: Cytostatic activity against human HeLa cells assessed as growth inhibition after 72 hrs by colorimetric method; type: functional; conditions: read-out: ED50 (the source's name)
Summary of the method: (§1)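 HeLa or KB cells at 10⁵ cells/mL in Minimal Medium Eagle with 10% fetal calf serum were incubated at 37 °C in Leighton tubes. After the cells attached (2-3 h), compound was added in sterile saline with 0.05% Tween 80, making up 10% of the final volume. After 72 h at 37 °C, growth was read as cell protein (Oyama–Eagle colorimetric method). 6-Mercaptopurine was the positive control. ED₅₀ was derived.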

KB = test: Cytostatic activity against human KB cells assessed as growth inhibition after 72 hrs by colorimetric method; type: functional; conditions: read-out: ED50 (the source's name); summary of the method: as §1
Ehrlich [1] = test: Inhibition of DNA synthesis in mouse Ehrlich ascite carcinoma cells assessed as incorporation of [3H]thymidine after 1.5 hrs by liquid scintillation spectrophotometer; type: functional, cell-based
Summary of the method: (§2)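 Ehrlich ascites cells were taken from mice bearing 7-day nonbloody tumors, washed in saline, and resuspended at 5×10⁵ cells/mL in Eagle Spinner medium with 10% fetal calf serum. They were stirred 1.5 h at 37 °C with compound and one labelled precursor: [¹⁴C]glucose 0.2 μCi, [³H]thymidine 0.1 μCi, [³H]uridine 0.5 μCi, or [³H]proline. Then 1 mL samples were diluted in cold saline and pelleted.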

Ehrlich [2] = test: Inhibition of RNA synthesis in mouse Ehrlich ascite carcinoma cells assessed as incorporation of [3H]uridine after 1.5 hrs by liquid scintillation spectrophotometer; type: functional, cell-based; summary of the method: as §2
Ehrlich [3] = test: Inhibition of protein synthesis in mouse Ehrlich ascite carcinoma cells assessed as incorporation of [3H]proline after 1.5 hrs by liquid scintillation spectrophotometer; type: functional, cell-based; summary of the method: as §2
Ehrlich [4] = test: Inhibition of [3H]glucose uptake in mouse Ehrlich ascite carcinoma cells after 1.5 hrs by liquid scintillation spectrophotometer; type: functional, cell-based; conditions: in the assay text read “[14C]glucose” for “[3H]glucose”; summary of the method: as §2
Ehrlich [5] = test: Irreversible inhibition of DNA synthesis in mouse Ehrlich ascite carcinoma cells assessed as incorporation of [3H]thymidine at 10 ug/ml after 1.5 hrs by liquid scintillation spectrophotometer; type: functional, cell-based
Summary of the method: (§3)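 For reversibility, Ehrlich ascites cells were preincubated 1.5 h at 37 °C with or without 10 μg/mL quinone. They were washed in saline at room temperature and resuspended in fresh Eagle Spinner medium. They were then incubated at 37 °C with radiolabelled glucose, thymidine, uridine or proline at the same amounts as the direct assay. Samples were taken over time to follow incorporation.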

Ehrlich [6] = test: Irreversible inhibition of RNA synthesis in mouse Ehrlich ascite carcinoma cells assessed as incorporation of [3H]uridine at 10 ug/ml after 1.5 hrs by liquid scintillation spectrophotometer; type: functional, cell-based; summary of the method: as §3
Ehrlich [7] = test: Irreversible inhibition of protein synthesis in mouse Ehrlich ascite carcinoma cells assessed as incorporation of [3H]proline at 10 ug/ml after 1.5 hrs by liquid scintillation spectrophotometer; type: functional, cell-based; summary of the method: as §3
Ehrlich [8] = test: Irreversible inhibition of [3H]glucose uptake in mouse Ehrlich ascite carcinoma cells at 10 ug/ml after 1.5 hrs by liquid scintillation spectrophotometer; type: functional, cell-based; conditions: in the assay text read “[14C]glucose” for “[3H]glucose”; summary of the method: as §3

EC50 (HeLa) [µg/mL]	EC50 (KB) [µg/mL]	Structure (SMILES)	inhibition (Ehrlich [1])	inhibition (Ehrlich [2])	inhibition (Ehrlich [3])	inhibition (Ehrlich [4])	inhibition (Ehrlich [5])	inhibition (Ehrlich [6])	inhibition (Ehrlich [7])	inhibition (Ehrlich [8])
0.1 (≈ 0.657 µM)	0.1 (≈ 0.657 µM)	Sc1ncnc2nc[nH]c12 [MERCAPTOPURINE ANHYDROUS]								
0.9 (≈ 3.42 µM)	3.5 (≈ 13.3 µM)	COC(=O)C(C)n1nc2c(n1)C(=O)C(C)=C(C)C2=O (stereo not given)	Active	Active	Active	Active				
0.3 (≈ 1.69 µM)	2.5 (≈ 14.1 µM)	CC1=CC(=O)c2nn(C)nc2C1=O	Active	Active	Active	Active				
0.8 (≈ 2.99 µM)	3.5 (≈ 13.1 µM)	CC1=C(C)C(=O)c2nn(Cc3ccccc3)nc2C1=O	Active	Active	Active	Active				
0.5 (≈ 2.62 µM)	3 (≈ 15.7 µM)	CC1=C(C)C(=O)c2nn(C)nc2C1=O	Active	Active	Active	Active				
> 100	> 100	Cc1cc2c(cc1C)[n+]([O-])nn2Cc1ccccc1								
1 (≈ 4.01 µM)	4 (≈ 16 µM)	COC(=O)Cn1nc2c(n1)C(=O)C(C)=C(C)C2=O	Active	Active	Active	Active				
> 100	> 100	COC(=O)C(C)n1n[n+]([O-])c2cc(C)c(C)cc21 (stereo not given)								
> 100	> 100	Cc1cc2c(cc1C)[n+]([O-])nn2C								
0.5 (≈ 2.13 µM)	1.5 (≈ 6.38 µM)	COC(=O)Cn1nc2c(n1)C(=O)C(C)=CC2=O	Active	Active	Active	Active	Active	Active	Active	Active
> 100	> 100	COC(=O)Cn1n[n+]([O-])c2cc(C)c(C)cc21								
